Several values for one entry are separate records, joined by “and”; a condition that tells them apart may be missing. Identical values can stand only once. Activity calls are given as the source filed them. The calls are words filed in the database; no cut-off is given here.
What was measured:
Rattus norvegicus [1] = assay: The antihypertensive activity as percentage fall in systolic blood pressure in spontaneously hypertensive rats after a period of 1 hr for a dose of 50 mg/kg po
Rattus norvegicus [2] = assay: Antihypertensive activity as percentage fall in systolic blood pressure in spontaneously hypertensive rats after a period of 3 hr for a dose of 50 mg/kg po; NS=Not significant; format: functional, organism-based; parameters: dose 50 mg/kg; details: Artery
How it was run: (§1)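 Male Okamoto-Aoki SHR, trained, in groups of four matched for systolic pressure, with a concurrent vehicle control group. Oral dosing on two consecutive mornings, in water as solution or suspension at 0.1 mL/10 g. On day 2 rats were restrained at 30.0 ± 1.0 °C. Tail-cuff systolic pressure, four traces per rat, read at each hour. Per cent fall versus control; 1-tail t test, p ≤ 0.05.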

Rattus norvegicus [3] = assay: The antihypertensive activity as percentage fall in systolic blood pressure in spontaneously hypertensive rats after a period of 4 hr for a dose of 50 mg/kg po
Rattus norvegicus [4] = assay: Antihypertensive activity as percentage fall in systolic blood pressure in spontaneously hypertensive rats after a period of 4 hr for a dose of 50 mg/kg po; NS=Not significant; format: functional, organism-based; parameters: dose 50 mg/kg; details: Artery
How it was run: as §1

Rattus norvegicus [5] = assay: The antihypertensive activity as percentage fall in systolic blood pressure in spontaneously hypertensive rats after a period of 3 hr for a dose of 50 mg/kg po
Rattus norvegicus [6] = assay: The antihypertensive activity as percentage fall in systolic blood pressure in spontaneously hypertensive rats after a period of 2 hr for a dose of 50 mg/kg po
[7] = Distribution coefficient between 1-Octanol and phosphate buffer at pH7.4; format: physicochemical; details: 1-octanol/phosphate buffer, pH 7.4
How it was run: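 Octanol/buffer distribution measured at pH 7.4 in phosphate with sodium chloride. Either HPLC (0.004 M) or shake flask.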

Rattus norvegicus [8] = assay: Antihypertensive activity as percentage fall in systolic blood pressure in spontaneously hypertensive rats after a period of 1 hr for a dose of 50 mg/kg po; NS=Not significant; format: functional, organism-based; parameters: dose 50 mg/kg; details: Artery
How it was run: as §1

Rattus norvegicus [9] = assay: Antihypertensive activity as percentage fall in systolic blood pressure in spontaneously hypertensive rats after a period of 2 hr for a dose of 50 mg/kg po; NS=Not significant; format: functional, organism-based; parameters: dose 50 mg/kg; details: Artery
How it was run: as §1

Rattus norvegicus [10] = assay: Antihypertensive activity as percentage fall in systolic blood pressure in spontaneously hypertensive rats after a period of 1 hr for a dose of 50 mg/kg; format: functional, Artery
How it was run: (§2)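 Male Okamoto-Aoki SHR, trained, in groups of four matched for mean systolic pressure; one group per run received water vehicle. Oral dosing in water (0.1 mL per 10 g) on two consecutive mornings. After the day-2 dose, rats were restrained at 30.0 ± 1.0 °C. Systolic pressure was read by tail cuff (inflated to 300 mmHg, first pulse) at 1–4 h. % fall is versus the untreated control group, by 1-tail t test (p ≤ 0.05).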

Rattus norvegicus [11] = assay: The antihypertensive activity as percentage fall in systolic blood pressure in spontaneously hypertensive rats after a period of 1 hr for a dose of 25 mg/kg po; format: functional, Artery
How it was run: as §2

Rattus norvegicus [12] = assay: The antihypertensive activity as percentage fall in systolic blood pressure in spontaneously hypertensive rats after a period of 2 hr for a dose of 25 mg/kg po; NS=Not significant; format: functional, organism-based; parameters: dose 25 mg/kg; details: Artery
How it was run: as §2

Rattus norvegicus [13] = assay: Percentage fall in systolic blood pressure in spontaneously hypertensive rats after 2 hr following 50 mg/kg p.o.; format: functional, Artery; details: route oral, 50 mg/kg
How it was run: as §2

Rattus norvegicus [14] = assay: The antihypertensive activity as percentage fall in systolic blood pressure in spontaneously hypertensive rats after a period of 3 hr for a dose of 25 mg/kg po; NS=Not significant; format: functional, organism-based; parameters: dose 25 mg/kg; details: Artery
How it was run: as §2

Rattus norvegicus [15] = assay: Percentage fall in systolic blood pressure in spontaneously hypertensive rats after 3 h following 50 mg/kg p.o.; format: functional, Artery; details: route oral
How it was run: as §2

Rattus norvegicus [16] = assay: The antihypertensive activity as percentage fall in systolic blood pressure in spontaneously hypertensive rats after a period of 4 hr for a dose of 25 mg/kg po; NS=Not significant; format: functional, organism-based; parameters: dose 25 mg/kg; details: Artery
How it was run: as §2

[17] = molecular target: T1, Adrenergic receptor alpha-2 (Rattus norvegicus, UniProt P22086+P19328+P22909); assay: Antagonistic potency of compound for Alpha-2 adrenergic receptor; format: functional
T1 sequence (P22086 whole entry): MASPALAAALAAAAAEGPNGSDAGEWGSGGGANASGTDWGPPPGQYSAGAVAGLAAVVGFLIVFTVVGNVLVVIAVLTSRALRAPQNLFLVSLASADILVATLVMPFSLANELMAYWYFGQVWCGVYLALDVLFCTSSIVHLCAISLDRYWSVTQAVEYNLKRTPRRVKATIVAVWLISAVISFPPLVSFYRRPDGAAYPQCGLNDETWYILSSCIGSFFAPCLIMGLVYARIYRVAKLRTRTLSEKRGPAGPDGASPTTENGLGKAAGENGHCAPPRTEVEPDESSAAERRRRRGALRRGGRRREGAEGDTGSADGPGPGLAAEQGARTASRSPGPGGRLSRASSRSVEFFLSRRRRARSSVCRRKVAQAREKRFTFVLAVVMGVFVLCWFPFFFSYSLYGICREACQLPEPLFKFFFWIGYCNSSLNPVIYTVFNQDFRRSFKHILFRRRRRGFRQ
T1 sequence (P19328 whole entry): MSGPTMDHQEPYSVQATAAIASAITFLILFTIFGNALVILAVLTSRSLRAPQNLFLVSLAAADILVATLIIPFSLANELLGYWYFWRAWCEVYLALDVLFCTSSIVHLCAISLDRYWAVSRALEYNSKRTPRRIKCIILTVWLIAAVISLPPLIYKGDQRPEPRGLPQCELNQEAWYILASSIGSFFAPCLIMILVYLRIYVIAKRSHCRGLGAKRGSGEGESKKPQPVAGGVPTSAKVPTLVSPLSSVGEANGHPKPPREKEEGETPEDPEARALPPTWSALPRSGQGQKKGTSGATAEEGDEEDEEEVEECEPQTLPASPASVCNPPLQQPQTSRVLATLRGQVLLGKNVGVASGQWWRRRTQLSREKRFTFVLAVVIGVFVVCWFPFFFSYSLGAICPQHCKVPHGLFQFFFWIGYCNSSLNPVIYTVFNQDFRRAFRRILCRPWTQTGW
T1 sequence (P22909 whole entry): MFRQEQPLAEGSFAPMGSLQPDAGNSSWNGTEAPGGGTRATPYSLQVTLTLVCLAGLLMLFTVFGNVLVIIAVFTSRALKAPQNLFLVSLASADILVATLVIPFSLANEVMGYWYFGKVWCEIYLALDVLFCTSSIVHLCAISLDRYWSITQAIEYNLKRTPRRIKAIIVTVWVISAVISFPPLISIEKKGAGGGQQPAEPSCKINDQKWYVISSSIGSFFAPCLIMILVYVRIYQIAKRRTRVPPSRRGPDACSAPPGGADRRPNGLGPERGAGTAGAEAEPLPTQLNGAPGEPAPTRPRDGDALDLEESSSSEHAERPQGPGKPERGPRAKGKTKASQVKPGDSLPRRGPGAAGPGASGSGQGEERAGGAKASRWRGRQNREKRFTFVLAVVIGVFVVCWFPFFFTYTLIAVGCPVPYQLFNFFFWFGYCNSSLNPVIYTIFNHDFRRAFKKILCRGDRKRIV

[18] = molecular target: T2, Adrenergic receptor alpha-1 (Rattus norvegicus, UniProt P15823+P23944+P43140); assay: Antagonistic potency of compound for Alpha-1 adrenergic receptor; format: functional
T2 sequence (P15823 whole entry): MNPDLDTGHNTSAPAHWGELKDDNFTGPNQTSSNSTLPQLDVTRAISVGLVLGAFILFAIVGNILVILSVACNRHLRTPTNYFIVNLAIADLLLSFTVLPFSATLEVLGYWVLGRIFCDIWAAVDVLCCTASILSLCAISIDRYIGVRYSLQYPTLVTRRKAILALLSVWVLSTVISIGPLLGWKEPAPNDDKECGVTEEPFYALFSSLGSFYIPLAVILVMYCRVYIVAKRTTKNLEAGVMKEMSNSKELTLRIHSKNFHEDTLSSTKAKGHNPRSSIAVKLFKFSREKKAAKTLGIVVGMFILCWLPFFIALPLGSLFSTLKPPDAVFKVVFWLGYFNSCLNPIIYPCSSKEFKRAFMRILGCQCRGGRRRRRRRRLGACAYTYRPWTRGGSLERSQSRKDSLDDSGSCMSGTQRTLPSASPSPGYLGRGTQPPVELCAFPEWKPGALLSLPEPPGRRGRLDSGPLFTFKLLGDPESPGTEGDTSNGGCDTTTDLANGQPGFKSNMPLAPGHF
T2 sequence (P23944 whole entry): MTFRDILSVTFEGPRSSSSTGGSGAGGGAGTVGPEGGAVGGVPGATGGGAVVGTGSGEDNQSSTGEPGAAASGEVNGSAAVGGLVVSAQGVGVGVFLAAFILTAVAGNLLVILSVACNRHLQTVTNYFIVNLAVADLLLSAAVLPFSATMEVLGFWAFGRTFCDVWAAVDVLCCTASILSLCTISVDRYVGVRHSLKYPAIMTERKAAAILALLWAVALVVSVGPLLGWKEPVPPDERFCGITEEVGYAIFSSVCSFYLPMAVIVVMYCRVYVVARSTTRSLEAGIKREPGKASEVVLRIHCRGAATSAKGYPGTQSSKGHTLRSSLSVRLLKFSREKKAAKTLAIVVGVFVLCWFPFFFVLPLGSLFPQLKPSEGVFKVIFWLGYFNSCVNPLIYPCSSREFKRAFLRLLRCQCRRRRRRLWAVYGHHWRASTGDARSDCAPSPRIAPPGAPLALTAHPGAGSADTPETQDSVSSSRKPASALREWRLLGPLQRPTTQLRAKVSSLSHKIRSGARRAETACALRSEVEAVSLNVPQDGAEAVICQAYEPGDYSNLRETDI
T2 sequence (P43140 whole entry): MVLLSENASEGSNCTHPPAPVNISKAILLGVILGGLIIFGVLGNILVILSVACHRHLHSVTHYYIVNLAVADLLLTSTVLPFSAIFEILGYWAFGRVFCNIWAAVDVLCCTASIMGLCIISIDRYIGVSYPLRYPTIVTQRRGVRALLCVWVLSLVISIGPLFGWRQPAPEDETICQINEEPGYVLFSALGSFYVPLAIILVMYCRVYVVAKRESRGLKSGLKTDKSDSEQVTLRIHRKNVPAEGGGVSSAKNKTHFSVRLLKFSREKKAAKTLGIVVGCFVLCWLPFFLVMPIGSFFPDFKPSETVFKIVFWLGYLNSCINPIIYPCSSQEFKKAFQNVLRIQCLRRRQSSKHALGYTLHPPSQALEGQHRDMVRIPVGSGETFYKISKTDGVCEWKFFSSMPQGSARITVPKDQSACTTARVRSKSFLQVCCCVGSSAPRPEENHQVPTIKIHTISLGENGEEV

Row | SMILES | Decrease in blood pressure (Rattus norvegicus [1]) [%] | Decrease in blood pressure (Rattus norvegicus [2]) | Decrease in blood pressure (Rattus norvegicus [3]) [%] | Decrease in blood pressure (Rattus norvegicus [4]) | Decrease in blood pressure (Rattus norvegicus [5]) [%] | Decrease in blood pressure (Rattus norvegicus [6]) [%] | logD [7] | Decrease in blood pressure (Rattus norvegicus [8]) | Decrease in blood pressure (Rattus norvegicus [9]) | Decrease in blood pressure (Rattus norvegicus [10]) [%] | Decrease in blood pressure (Rattus norvegicus [11]) [%] | Decrease in blood pressure (Rattus norvegicus [12]) | Decrease in blood pressure (Rattus norvegicus [13]) | Decrease in blood pressure (Rattus norvegicus [14]) | Decrease in blood pressure (Rattus norvegicus [15]) [%] | Decrease in blood pressure (Rattus norvegicus [16]) | pA2 [17] | pA2 [18]
1 | CN1CC2(CCN(CCc3c[nH]c4ccccc34)CC2)OC1=O | 23 | inactive | 9 | inactive | 8 | 18 | 1.73 | inactive | inactive | – | – | – | – | – | – | – | – | –
2 | CC(C)N1CC2(CCN(CC(O)C3COc4ccccc4O3)CC2)OC1=O (configuration not stated) | – | – | – | – | – | – | 2.05 | – | – | 26 | 14 | inactive | 20% and 16% | inactive | 16 | inactive | – | –
3 | CCC1NC(=O)OC12CCN(CCc1c[nH]c3ccccc13)CC2 (configuration not stated) | 23 | – | 22 | – | 17 | 27 | 1.95 | – | – | 39 | – | – | 27% and 26% | – | 17 | – | 6 | 7.6
